Several values for one entry are separate records, joined by “and”; a condition that tells them apart may be missing. Equal values may be shown once.
Test system: U2OS
Assay: Multiplex assay against U2OS
Assay type: toxicity, cell-based
Settings: human
In short: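 At seeding, live cells were stained with Hoechst33342, BioTracker Green Microtubule Cytoskeleton Dye, MitoTracker Red and Annexin V Alexa Fluor 680. After compound addition they were imaged on a CQ1 microscope at 37°C and 5% CO2, and CellPathfinder machine-learning gating sorted them into Hoechst high-intensity objects or normal cells, with normal cells further split into healthy, pyknosed or fragmented nuclei and pyknosed cells into mitotic or apoptotic. Tubulin, mitochondrial-mass and membrane-permeability phenotypes are given as per cents of cells with healthy nuclei.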

[1] = 12 h, 1 µM, compound concentration 1 uM
[2] = 12 h, 10 µM, compound concentration 10 uM
[3] = 24 h, 1 µM, compound concentration 1 uM
[4] = 24 h, 10 µM, compound concentration 10 uM
[5] = 48 h, 1 µM, compound concentration 1 uM
[6] = 48 h, 10 µM, compound concentration 10 uM

## CSc1nc(NC2CCCC2)c([N+](=O)[O-])c(NC2CCCC2)n1 [GS-39783]
[1]
  Population Apoptotic (%): 82% and 80%
  Population Fragmented Nuclei (%): 25% and 18%
  Population Healthy Nuclei (%): 66% and 76%
  Population Hoechst High Intensity Objects (%): 2% and 3%
  Population Membrane Permeable-Phenotype (%): 4%
  Population Mitochondria Different-Phenotype (%): 3% and 0%
  Population Mitotic Cells (%): 17% and 20%
  Population Normal (%): 97% and 96%
  Population Pyknosed Nuclei (%): 8% and 5%
  Population Tubulin-Different-Phenotype (%): 1%
  Total Cell Count: 209 and 96
[2]
  Population Apoptotic (%): 88% and 100%
  Population Fragmented Nuclei (%): 30% and 19%
  Population Healthy Nuclei (%): 63% and 75%
  Population Hoechst High Intensity Objects (%): 3% and 1%
  Population Membrane Permeable-Phenotype (%): 9%
  Population Mitochondria Different-Phenotype (%): 5% and 0%
  Population Mitotic Cells (%): 11% and 0%
  Population Normal (%): 96% and 98%
  Population Pyknosed Nuclei (%): 5% and 4%
  Population Tubulin-Different-Phenotype (%): 4% and 6%
  Total Cell Count: 322 and 145
[3]
  Population Apoptotic (%): 87% and 84%
  Population Fragmented Nuclei (%): 22% and 20%
  Population Healthy Nuclei (%): 64% and 68%
  Population Hoechst High Intensity Objects (%): 2% and 1%
  Population Membrane Permeable-Phenotype (%): 2% and 1%
  Population Mitochondria Different-Phenotype (%): 1%
  Population Mitotic Cells (%): 12% and 15%
  Population Normal (%): 97% and 98%
  Population Pyknosed Nuclei (%): 12% and 11%
  Population Tubulin-Different-Phenotype (%): 1% and 0%
  Total Cell Count: 269 and 119
[4]
  Population Apoptotic (%): 85% and 88%
  Population Fragmented Nuclei (%): 26% and 18%
  Population Healthy Nuclei (%): 66% and 75%
  Population Hoechst High Intensity Objects (%): 2% and 3%
  Population Membrane Permeable-Phenotype (%): 6% and 9%
  Population Mitochondria Different-Phenotype (%): 6% and 2%
  Population Mitotic Cells (%): 14% and 11%
  Population Normal (%): 97% and 96%
  Population Pyknosed Nuclei (%): 6% and 5%
  Population Tubulin-Different-Phenotype (%): 4% and 5%
  Total Cell Count: 341 and 164
[5]
  Population Apoptotic (%): 88% and 92%
  Population Fragmented Nuclei (%): 18% and 21%
  Population Healthy Nuclei (%): 70% and 71%
  Population Hoechst High Intensity Objects (%): 1% and 0%
  Population Membrane Permeable-Phenotype (%): 3%
  Population Mitochondria Different-Phenotype (%): 1%
  Population Mitotic Cells (%): 11% and 7%
  Population Normal (%): 98% and 100%
  Population Pyknosed Nuclei (%): 11% and 7%
  Population Tubulin-Different-Phenotype (%): 1% and 3%
  Total Cell Count: 382 and 185
[6]
  Population Apoptotic (%): 89% and 85%
  Population Fragmented Nuclei (%): 23% and 12%
  Population Healthy Nuclei (%): 67% and 81%
  Population Hoechst High Intensity Objects (%): 2% and 0%
  Population Membrane Permeable-Phenotype (%): 5% and 4%
  Population Mitochondria Different-Phenotype (%): 1% and 3%
  Population Mitotic Cells (%): 10% and 14%
  Population Normal (%): 97% and 99%
  Population Pyknosed Nuclei (%): 8% and 6%
  Population Tubulin-Different-Phenotype (%): 2% and 3%
  Total Cell Count: 462 and 231

Source: ChEMBL document CHEMBL5724801, “EUbOPEN Chemogenomics Library - Multiplex” (2024)
